From ChEMBL document CHEMBL3046785, “Antifungal activity of borrelidin produced by a Streptomyces strain isolated from soybean” (J Agric Food Chem, 2012)
≈ marks a conversion by molar mass, not a printed value.

What was measured:
Glycine max = experiment: Phytotoxicity against germinated Glycine max (soybean) seeds at 10 mg/L; format: organism-based; conditions: in vivo
Phytophthora sojae [1] = experiment: Antifungal activity against Phytophthora sojae race 1 assessed as growth inhibition at 28 degC after 7 days (beneficial crop soybean); format: functional, organism-based; conditions: race 1, 168 h
Method in brief: (§1)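 Race-specific mycelial growth assay on carrot agar (CA) at 28 °C. Test article was dissolved in methanol, diluted with water and added to CA; a 0.2% methanol plate served as negative control. A 5 mm plug from the colony margin was centred on each plate. Colony diameters were recorded once the control was covered. Inhibition = (1 − D/Dc) × 100. EC50/EC95 came from linear regression. Run in triplicate.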

Phytophthora sojae [2] = experiment: Antifungal activity against Phytophthora sojae race 3 assessed as growth inhibition at 28 degC after 7 days (beneficial crop soybean); format: functional, organism-based; conditions: race 3, 168 h; method in brief: as §1
Phytophthora sojae [3] = experiment: Antifungal activity against Phytophthora sojae race 4 assessed as growth inhibition at 28 degC after 7 days (beneficial crop soybean); format: functional, organism-based; conditions: race 4, 168 h; method in brief: as §1
Phytophthora sojae [4] = experiment: Antifungal activity against Phytophthora sojae race 5 assessed as growth inhibition at 28 degC after 7 days (beneficial crop soybean); format: functional, organism-based; conditions: race 5, 168 h; method in brief: as §1
Phytophthora sojae [5] = experiment: Antifungal activity against Phytophthora sojae race 9 assessed as growth inhibition at 28 degC after 7 days (beneficial crop soybean); format: functional, organism-based; conditions: race 9, 168 h; method in brief: as §1
Phytophthora sojae [6] = experiment: Antifungal activity against Phytophthora sojae race 13 assessed as growth inhibition at 28 degC after 7 days (beneficial crop soybean); format: functional, organism-based; conditions: race 13, 168 h; method in brief: as §1
Phytophthora sojae [7] = experiment: Antifungal activity against Phytophthora sojae race 44 assessed as growth inhibition at 28 degC after 7 days (beneficial crop soybean); format: functional, organism-based; conditions: race 44, 168 h; method in brief: as §1
Phytophthora sojae [8] = experiment: Antifungal activity against Phytophthora sojae race 54 assessed as growth inhibition at 28 degC after 7 days (beneficial crop soybean); format: functional, organism-based; conditions: race 54, 168 h; method in brief: as §1
Phytophthora sojae [9] = experiment: Antifungal activity against Phytophthora sojae race 1 in germinated soybean seeds assessed as root length at 1 mg/L after 48 hr (untreated control = 4.15 +/- 0.71 cm); format: functional
Phytophthora sojae [10] = experiment: Antifungal activity against Phytophthora sojae race 1 in germinated soybean seeds assessed as root length at 5 mg/L after 48 hr (untreated control = 4.15 +/- 0.71 cm); format: functional
Phytophthora sojae [11] = experiment: Antifungal activity against Phytophthora sojae race 1 in germinated soybean seeds assessed as root length at 10 mg/L after 48 hr (untreated control = 4.15 +/- 0.71 cm); format: functional
Phytophthora sojae [12] = experiment: Antifungal activity against Phytophthora sojae race 1 in germinated soybean seeds assessed as lesion length at 1 mg/L after 48 hr (untreated control = 3.34 +/- 0.64 cm); format: functional
Phytophthora sojae [13] = experiment: Antifungal activity against Phytophthora sojae race 1 in germinated soybean seeds assessed as lesion length at 5 mg/L after 48 hr (untreated control = 3.34 +/- 0.64 cm); format: functional
Phytophthora sojae [14] = experiment: Antifungal activity against Phytophthora sojae race 1 in germinated soybean seeds assessed as lesion length at 10 mg/L after 48 hr (untreated control = 3.34 +/- 0.64 cm); format: functional
Phytophthora sojae [15] = experiment: Antifungal activity against Phytophthora sojae race 1 in germinated soybean seeds assessed as disease control efficacy at 1 mg/L after 48 hr relative to control; format: functional
Method in brief: (§2)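 Seeds (Hefeng-25) were surface-sterilised (10% NaOCl, 20 min), rinsed, and germinated at 30 °C until roots exceeded 10 mm, five per dish on wet filter paper. Roots received 2 mL of solution: 1% Tween 80 in water, or 25% WP in water (4/20/40 mg/L = 1/5/10 mg a.i./L). A 7 mm race 1 disk was placed on the roots and removed after 24 h. After 48 h at 28 °C, roots were rated 0–4 and disease index computed. Efficiency is relative to the inoculated Tween control. Three experiments.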

Phytophthora sojae [16] = experiment: Antifungal activity against Phytophthora sojae race 1 in germinated soybean seeds assessed as disease control efficacy at 5 mg/L after 48 hr relative to control; format: functional; method in brief: as §2
Phytophthora sojae [17] = experiment: Antifungal activity against Phytophthora sojae race 1 in germinated soybean seeds assessed as disease control efficacy at 10 mg/L after 48 hr relative to control; format: functional; method in brief: as §2
Phytophthora sojae [18] = experiment: Antifungal activity against Phytophthora sojae race 1 in germinated soybean seeds assessed as root length at 4 mg/L after 48 hr compound at 25% WP (untreated control = 4.15 +/- 0.71 cm); format: functional
Phytophthora sojae [19] = experiment: Antifungal activity against Phytophthora sojae race 1 in germinated soybean seeds assessed as root length at 20 mg/L after 48 hr compound at 25% WP (untreated control = 4.15 +/- 0.71 cm); format: functional
Phytophthora sojae [20] = experiment: Antifungal activity against Phytophthora sojae race 1 in germinated soybean seeds assessed as root length at 40 mg/L after 48 hr compound at 25% WP (untreated control = 4.15 +/- 0.71 cm); format: functional
Phytophthora sojae [21] = experiment: Antifungal activity against Phytophthora sojae race 1 in germinated soybean seeds assessed as lesion length at 4 mg/L after 48 hr compound at 25% WP (untreated control = 3.34 +/- 0.64 cm); format: functional
Phytophthora sojae [22] = experiment: Antifungal activity against Phytophthora sojae race 1 in germinated soybean seeds assessed as lesion length at 20 mg/L after 48 hr compound at 25% WP (untreated control = 3.34 +/- 0.64 cm); format: functional
Phytophthora sojae [23] = experiment: Antifungal activity against Phytophthora sojae race 1 in germinated soybean seeds assessed as lesion length at 40 mg/L after 48 hr compound at 25% WP (untreated control = 3.34 +/- 0.64 cm); format: functional
Phytophthora sojae [24] = experiment: Antifungal activity against Phytophthora sojae race 1 in germinated soybean seeds assessed as disease control efficacy at 4 mg/L after 48 hr compound at 25% WP relative to control; format: functional; method in brief: as §2
Phytophthora sojae [25] = experiment: Antifungal activity against Phytophthora sojae race 1 in germinated soybean seeds assessed as disease control efficacy at 20 mg/L after 48 hr compound at 25% WP relative to control; format: functional; method in brief: as §2
Phytophthora sojae [26] = experiment: Antifungal activity against Phytophthora sojae race 1 in germinated soybean seeds assessed as disease control efficacy at 40 mg/L after 48 hr compound at 25% WP relative to control; format: functional; method in brief: as §2

C[C@@H]1C[C@H](C)C[C@H](C)[C@@H](O)CC(=O)O[C@H]([C@@H]2CCC[C@H]2C(=O)O)C/C=C/C=C(/C#N)[C@H](O)[C@@H](C)C1 [BORRELIDIN]
Activity (Glycine max): Non-toxic | EC50 (Phytophthora sojae [1]): 0.0056 µg/mL (≈ 0.0114 µM) | EC95 (Phytophthora sojae [1]): 0.026 µg/mL (≈ 0.0531 µM) | EC50 (Phytophthora sojae [2]): 0.0051 µg/mL (≈ 0.0104 µM) | EC95 (Phytophthora sojae [2]): 0.021 µg/mL (≈ 0.0429 µM) | EC50 (Phytophthora sojae [3]): 0.0038 µg/mL (≈ 0.00776 µM) | EC95 (Phytophthora sojae [3]): 0.017 µg/mL (≈ 0.0347 µM) | EC50 (Phytophthora sojae [4]): 0.0052 µg/mL (≈ 0.0106 µM) | EC95 (Phytophthora sojae [4]): 0.02 µg/mL (≈ 0.0408 µM) | EC50 (Phytophthora sojae [5]): 0.0053 µg/mL (≈ 0.0108 µM) | EC95 (Phytophthora sojae [5]): 0.02 µg/mL (≈ 0.0408 µM) | EC50 (Phytophthora sojae [6]): 0.0057 µg/mL (≈ 0.0116 µM) | EC95 (Phytophthora sojae [6]): 0.021 µg/mL (≈ 0.0429 µM) | EC50 (Phytophthora sojae [7]): 0.0047 µg/mL (≈ 0.0096 µM) | EC95 (Phytophthora sojae [7]): 0.018 µg/mL (≈ 0.0368 µM) | EC50 (Phytophthora sojae [8]): 0.0057 µg/mL (≈ 0.0116 µM) | EC95 (Phytophthora sojae [8]): 0.021 µg/mL (≈ 0.0429 µM) | Activity (Phytophthora sojae [9]): 6.24 cm | Activity (Phytophthora sojae [10]): 6.53 cm | Activity (Phytophthora sojae [11]): 6.81 cm | Activity (Phytophthora sojae [12]): 1.91 cm | Activity (Phytophthora sojae [13]): 0.73 cm | Activity (Phytophthora sojae [14]): 0.25 cm | Efficacy (Phytophthora sojae [15]): 56.25% | Efficacy (Phytophthora sojae [16]): 80.76% | Efficacy (Phytophthora sojae [17]): 94.72%

COCC(=O)N(c1c(C)cccc1C)C(C)C(=O)OC (stereo unspecified) [METALAXYL]
Activity (Phytophthora sojae [18]): 6.21 cm | Activity (Phytophthora sojae [19]): 6.48 cm | Activity (Phytophthora sojae [20]): 6.73 cm | Activity (Phytophthora sojae [21]): 2.57 cm | Activity (Phytophthora sojae [22]): 1.34 cm | Activity (Phytophthora sojae [23]): 0.62 cm | Efficacy (Phytophthora sojae [24]): 45.52% | Efficacy (Phytophthora sojae [25]): 71.97% | Efficacy (Phytophthora sojae [26]): 87.7% | EC50 (Phytophthora sojae [1]): 0.35 µg/mL (≈ 1.25 µM) | EC95 (Phytophthora sojae [1]): 6.82 µg/mL (≈ 24.4 µM) | EC50 (Phytophthora sojae [2]): 0.17 µg/mL (≈ 0.609 µM) | EC95 (Phytophthora sojae [2]): 4.63 µg/mL (≈ 16.6 µM) | EC50 (Phytophthora sojae [3]): 0.18 µg/mL (≈ 0.644 µM) | EC95 (Phytophthora sojae [3]): 8.03 µg/mL (≈ 28.7 µM) | EC50 (Phytophthora sojae [4]): 0.3 µg/mL (≈ 1.07 µM) | EC95 (Phytophthora sojae [4]): 11.6 µg/mL (≈ 41.5 µM) | EC50 (Phytophthora sojae [5]): 0.34 µg/mL (≈ 1.22 µM) | EC95 (Phytophthora sojae [5]): 11.8 µg/mL (≈ 42.3 µM) | EC50 (Phytophthora sojae [6]): 0.32 µg/mL (≈ 1.15 µM) | EC95 (Phytophthora sojae [6]): 7.55 µg/mL (≈ 27 µM) | EC50 (Phytophthora sojae [7]): 0.28 µg/mL (≈ 1 µM) | EC95 (Phytophthora sojae [7]): 12.2 µg/mL (≈ 43.9 µM) | EC50 (Phytophthora sojae [8]): 0.3 µg/mL (≈ 1.07 µM) | EC95 (Phytophthora sojae [8]): 13.3 µg/mL (≈ 47.5 µM)
